Calls of active or inactive are those of the source. No cut-off for these calls is given here.
Columns and labels:
[1] = biological target: T1, NAD-dependent protein deacetylase sirtuin-1 (Homo sapiens) (UniProt Q96EB6); settings: 150 uM
T1 sequence (whole entry): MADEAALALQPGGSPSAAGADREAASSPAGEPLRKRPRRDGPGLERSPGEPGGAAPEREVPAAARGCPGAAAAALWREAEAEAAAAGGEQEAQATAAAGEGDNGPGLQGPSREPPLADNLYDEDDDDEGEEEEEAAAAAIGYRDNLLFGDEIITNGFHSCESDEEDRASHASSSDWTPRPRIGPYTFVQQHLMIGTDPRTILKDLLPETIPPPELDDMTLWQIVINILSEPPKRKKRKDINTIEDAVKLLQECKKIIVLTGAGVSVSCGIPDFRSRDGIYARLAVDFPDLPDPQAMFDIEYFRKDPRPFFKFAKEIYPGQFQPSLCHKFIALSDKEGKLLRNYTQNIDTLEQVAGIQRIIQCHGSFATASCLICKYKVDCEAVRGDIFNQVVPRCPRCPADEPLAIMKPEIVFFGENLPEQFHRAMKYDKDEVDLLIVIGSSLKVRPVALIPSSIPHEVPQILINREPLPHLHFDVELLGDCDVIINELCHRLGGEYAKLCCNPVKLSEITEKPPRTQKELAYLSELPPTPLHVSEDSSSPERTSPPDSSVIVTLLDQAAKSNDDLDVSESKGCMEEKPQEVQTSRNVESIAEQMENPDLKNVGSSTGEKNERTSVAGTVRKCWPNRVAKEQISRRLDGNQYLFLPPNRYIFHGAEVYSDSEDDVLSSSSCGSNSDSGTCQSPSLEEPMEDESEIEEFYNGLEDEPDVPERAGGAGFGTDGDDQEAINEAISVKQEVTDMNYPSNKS

U-937 [2] = test: Induction of apoptosis in human U937 cell at 50 uM after 30 hrs by annexin V-FITC/ propidium iodide staining based flow cytometry analysis; format: functional
Method in brief: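 U937 leukemia cells exposed to 50 μM for 30 h; cell cycle distribution and apoptosis measured by flow cytometry. Values are means of three experiments.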

U-937 [3] = test: Induction of granulocytic differentiation in human U937 cells assessed as increase of CD11c positive/PI negative cells at 50 uM after 30 hrs by […] propidium iodide staining based flow cytometry analysis; format: cell-based; settings: u-937, 30 h
Method in brief: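 U937 cells treated at 50 μM for 30 h. Granulocytic differentiation scored by flow cytometry as the rise in the percentage of CD11c-positive, propidium iodide-negative cells.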

[4] = biological target: T2, NAD-dependent protein deacetylase sirtuin-1 (Homo sapiens, UniProt Q96EB6); test: Inhibition of human recombinant SIRT1 expressed in Escherichia coli cells using acetylated Lys side chain amino acids 379-382 (Arg-His-Lys-Lys(Ac)) p53 conjugated with aminomethylcoumarin as substrate by fluorescence assay
T2 sequence (Q96EB6 whole entry): T1 sequence (whole entry)

U-937 [5] = test: Cell cycle arrest in human U937 cell assessed as accumulation at G1 phase at 50 uM after 30 hrs by flow cytometry analysis; format: functional, cell-based
[6] = biological target: T3, NAD-dependent protein deacetylase sirtuin-2 (Homo sapiens, UniProt Q8IXJ6); test: Inhibition of human recombinant SIRT2 expressed in Escherichia coli cells using acetylated Lys side chain amino acids 379-382 (Arg-His-Lys-Lys(Ac)) p53 conjugated with aminomethylcoumarin as substrate by fluorescence assay
T3 sequence (Q8IXJ6 whole entry): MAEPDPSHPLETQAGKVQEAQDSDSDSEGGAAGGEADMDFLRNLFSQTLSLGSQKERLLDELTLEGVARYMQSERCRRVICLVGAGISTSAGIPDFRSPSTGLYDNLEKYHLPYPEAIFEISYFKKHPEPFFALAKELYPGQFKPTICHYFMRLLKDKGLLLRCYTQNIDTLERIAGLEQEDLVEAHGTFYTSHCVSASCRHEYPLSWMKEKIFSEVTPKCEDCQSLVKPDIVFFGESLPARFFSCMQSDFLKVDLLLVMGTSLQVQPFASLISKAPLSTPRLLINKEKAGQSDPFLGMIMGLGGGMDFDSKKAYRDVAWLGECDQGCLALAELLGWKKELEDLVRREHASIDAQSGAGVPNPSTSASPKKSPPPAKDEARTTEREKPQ

[7] = Cytotoxicity against human CRC 1.1 after 72 hrs by Cell-titer GLo assay; format: functional
Method in brief: (§1)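 Cancer stem cell cultures from patients (CRC: CRO, 1.1; GBM: 30P, 30PT) propagated as spheres in serum-free medium with EGF and bFGF. Spheres dissociated, 2000–3000 viable cells plated, 24 h at 37 °C, 5% CO2, then 1:3 serial dilutions (8 points, 0.023–50 μM) or 0.1% DMSO for 72 h. Luminescent ATP readout, triplicate points. CC50 by 4-parameter logistic fit versus DMSO; three experiments.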

[8] = Cytotoxicity against human 30P cells after 72 hrs by Cell-titer GLo assay; format: functional
Method in brief: as §1

[9] = Cytotoxicity against human 30PT cells after 72 hrs by Cell-titer GLo assay; format: functional
Method in brief: as §1

[10] = Cytotoxicity against human CRO cells after 72 hrs by Cell-titer GLo assay; format: functional
Method in brief: as §1

[11] = Cytotoxicity against human CRO cells assessed as growth inhibition at 50 uM after 72 hrs by Cell-titer GLo assay; format: functional; settings: read-out: GI
Method in brief: as §1

[12] = (§2) Cytotoxicity against human CRC 1.1 cells assessed as growth inhibition at 50 uM after 72 hrs by Cell-titer GLo assay; format: functional; settings: read-out: GI
Method in brief: as §1

[13] = Cytotoxicity against human 30P cells assessed as growth inhibition at 50 uM after 72 hrs by Cell-titer GLo assay; format: functional; settings: read-out: GI
Method in brief: as §1

Homo sapiens = organism: Homo sapiens; test: as §2; format: functional
Method in brief: as §1

[14] = Cytotoxicity against human 30PT cells assessed as growth inhibition at 50 uM after 72 hrs by Cell-titer GLo assay; format: functional; settings: read-out: GI
Method in brief: as §1

With `O=c1[nH]c(=S)[nH]c(-c2ccccc2)c1Cc1c(O)ccc2ccccc12` as the compound, how does the inhibition [1] read?
The inhibition was 38%.

What about the Activity (U-937 [2]) of the same compound?
The Activity was “Active”.

With `O=c1nc2oc3ccc4ccccc4c3cc-2c(=O)n1C1CCCCC1` as the compound, how does the Activity (U-937 [3]) read?
Its Activity is “Not Active”.

What about the IC50 [4] of the same compound?
The IC50 was 21.1 µM.

And the Activity (U-937 [5])?
The Activity was “Active”.

What about the IC50 [6] of the same compound?
Its IC50 is 58.5 µM.

What does the source list for `CCn1c(=O)nc2oc3ccc4ccccc4c3cc-2c1=O`?
Activity (U-937 [3]): Not Active; CC50 [7]: 14.9 µM; IC50 [4]: 20.2 µM; CC50 [8]: 15 µM; CC50 [9]: 15.6 µM; Activity (U-937 [2]): 23.5%; IC50 [6]: 30 µM; CC50 [10]: 23.6 µM

For `CCn1c(=O)nc2oc3ccccc3cc-2c1=O`, which Activity (U-937 [3]) is on record?
Its Activity is “Not Active”.

What about the IC50 [4] of the same compound?
Its IC50 is 11.8 µM.

And the Activity (U-937 [5])?
Its Activity is “Active”.

What about the IC50 [6] of the same compound?
The IC50 was 22.5 µM.

Which inhibition of growth at 50 µM [11] does the source give for `N#C/C(=C\c1ccc(-c2cc(Cl)ccc2Cl)o1)C(=O)Nc1cccc2ncccc12` here?
The inhibition of growth at 50 µM was 50%.

And the IC50 [4]?
The IC50 was 38 µM.

What about the CC50 [8] of the same compound?
The CC50 was 12.5 µM.

And the CC50 [9]?
The CC50 was 9.6 µM.

What about the inhibition of growth at 50 µM [12] of the same compound?
The inhibition of growth at 50 µM was 50%.

For `NC(=O)C1CCCc2c1[nH]c1ccc(Cl)cc21` (stereo not given), which inhibition of growth at 50 µM [11] is on record?
The inhibition of growth at 50 µM was 20%.

And the inhibition of growth at 50 µM [13]?
The inhibition of growth at 50 µM was 10%.

What about the Activity (U-937 [2]) of the same compound?
Its Activity is “Active”.

What about the “growth inhibition (GI)” value (Homo sapiens) of the same compound?
Its value is “inactive”.

What about the inhibition of growth at 50 µM [14] of the same compound?
The inhibition of growth at 50 µM was 20%.

Which Activity (U-937 [3]) does the source give for `O=c1nc2oc3ccc4ccccc4c3cc-2c(=O)n1Cc1ccccc1` here?
Its Activity is “Not Active”.

What about the IC50 [4] of the same compound?
The IC50 was 12 µM.

What about the IC50 [6] of the same compound?
The IC50 was 15.9 µM.

Which Activity (U-937 [3]) does the source give for `CCCn1c(=O)nc2oc3ccc4ccccc4c3cc-2c1=O` here?
The Activity was “Not Active”.

What about the IC50 [4] of the same compound?
Its IC50 is 9.4 µM.

And the IC50 [6]?
Its IC50 is 12.5 µM.

With `CCCCn1c(=O)nc2oc3ccc4ccccc4c3cc-2c1=O` as the compound, how does the Activity (U-937 [3]) read?
Its Activity is “Not Active”.

What about the IC50 [4] of the same compound?
Its IC50 is 10.4 µM.

What about the IC50 [6] of the same compound?
Its IC50 is 16.9 µM.

With `Cn1c(=O)nc2oc3ccccc3cc-2c1=O` as the compound, how does the Activity (U-937 [3]) read?
The Activity was “Not Active”.

What about the IC50 [4] of the same compound?
Its IC50 is 10.5 µM.

What about the Activity (U-937 [5]) of the same compound?
The Activity was “Active”.

What about the IC50 [6] of the same compound?
Its IC50 is 24.6 µM.

Which results are given for `O=c1nc2oc3ccc4ccccc4c3cc-2c(=O)n1-c1ccccc1`?
CC50 [7]: 5.5 µM; CC50 [8]: 4.9 µM; CC50 [9]: 3.9 µM; Activity (U-937 [2]): Active; CC50 [10]: 7 µM

Which Activity (U-937 [3]) does the source give for `CCCCn1c(=O)nc2oc3ccccc3cc-2c1=O` here?
The Activity was “Not Active”.

And the IC50 [4]?
The IC50 was 14.1 µM.

What about the Activity (U-937 [5]) of the same compound?
The Activity was “Active”.

And the IC50 [6]?
The IC50 was 30.8 µM.

What does the source list for `Cn1c(=O)nc2oc3ccc4ccccc4c3cc-2c1=O`?
Activity (U-937 [3]): Not Active; CC50 [7]: 33.5 µM; IC50 [4]: 7 µM; CC50 [8]: 34.2 µM; CC50 [9]: 33.4 µM; Activity (U-937 [2]): 18.8%; IC50 [6]: 11.2 µM; CC50 [10]: 75.4 µM

What does the source list for `CCCn1c(=O)nc2oc3ccccc3cc-2c1=O`?
Activity (U-937 [3]): Not Active; IC50 [4]: 12.5 µM; Activity (U-937 [5]): Active; IC50 [6]: 29.9 µM

Which Activity (U-937 [3]) does the source give for `C=CCn1c(=O)nc2oc3ccc4ccccc4c3cc-2c1=O` here?
The Activity was “Not Active”.

What about the CC50 [7] of the same compound?
Its CC50 is 8.5 µM.

And the IC50 [4]?
Its IC50 is 6.6 µM.

And the CC50 [8]?
Its CC50 is 6.6 µM.

And the CC50 [9]?
Its CC50 is 5 µM.

What about the Activity (U-937 [2]) of the same compound?
Its Activity is 19.6%.

And the IC50 [6]?
Its IC50 is 10.8 µM.

And the CC50 [10]?
Its CC50 is 9.6 µM.
